Test results published in ChEMBL document CHEMBL3612019, “Revisiting 1,3,4-Oxadiazol-2-ones: Utilization in the Development of ABHD6 Inhibitors” (Bioorg Med Chem, 2015).
Activity calls are given as the source filed them. The calls are words filed in the database; no cut-off is given here.

What was measured:
[1] = target: T1, Lysophosphatidylserine lipase ABHD12 (Mus musculus) (UniProt Q99LR1); experiment: Inhibition of ABHD12 in mouse whole brain membranes at 10 uM incubated for 1 hr by TAMRA-FP probe based competitive activity-based protein profiling assay; type: cell membranes; conditions: Membrane
T1 sequence (whole entry): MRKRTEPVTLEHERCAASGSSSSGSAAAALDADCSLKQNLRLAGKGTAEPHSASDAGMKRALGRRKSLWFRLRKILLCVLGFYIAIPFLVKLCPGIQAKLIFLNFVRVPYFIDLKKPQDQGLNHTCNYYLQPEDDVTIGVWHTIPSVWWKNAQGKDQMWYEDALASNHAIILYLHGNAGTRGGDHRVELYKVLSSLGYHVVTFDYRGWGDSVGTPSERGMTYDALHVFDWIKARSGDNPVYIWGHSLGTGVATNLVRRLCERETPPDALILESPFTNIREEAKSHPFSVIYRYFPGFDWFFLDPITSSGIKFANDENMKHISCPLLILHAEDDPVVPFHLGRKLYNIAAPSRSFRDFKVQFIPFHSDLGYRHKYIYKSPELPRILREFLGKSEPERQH
In short: (§1)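 Competitive ABPP on mouse brain membranes (100 µg) treated 1 h with DMSO or inhibitor. TAMRA-FP labelling then ran 1 h at RT (final probe 2 µM). Reaction was quenched with gel loading buffer and proteins resolved by 10% SDS–PAGE for fluorescent band read-out. WWL70 located the ABHD6 band. Gels are representative of two experiments.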

[2] = target: T2, Fatty-acid amide hydrolase 1 (Mus musculus) (UniProt O08914); experiment: Inhibition of FAAH in mouse whole brain membranes at 10 uM incubated for 1 hr by TAMRA-FP probe based competitive activity-based protein profiling assay; type: cell membranes; conditions: Membrane; in short: as §1
T2 sequence (whole entry): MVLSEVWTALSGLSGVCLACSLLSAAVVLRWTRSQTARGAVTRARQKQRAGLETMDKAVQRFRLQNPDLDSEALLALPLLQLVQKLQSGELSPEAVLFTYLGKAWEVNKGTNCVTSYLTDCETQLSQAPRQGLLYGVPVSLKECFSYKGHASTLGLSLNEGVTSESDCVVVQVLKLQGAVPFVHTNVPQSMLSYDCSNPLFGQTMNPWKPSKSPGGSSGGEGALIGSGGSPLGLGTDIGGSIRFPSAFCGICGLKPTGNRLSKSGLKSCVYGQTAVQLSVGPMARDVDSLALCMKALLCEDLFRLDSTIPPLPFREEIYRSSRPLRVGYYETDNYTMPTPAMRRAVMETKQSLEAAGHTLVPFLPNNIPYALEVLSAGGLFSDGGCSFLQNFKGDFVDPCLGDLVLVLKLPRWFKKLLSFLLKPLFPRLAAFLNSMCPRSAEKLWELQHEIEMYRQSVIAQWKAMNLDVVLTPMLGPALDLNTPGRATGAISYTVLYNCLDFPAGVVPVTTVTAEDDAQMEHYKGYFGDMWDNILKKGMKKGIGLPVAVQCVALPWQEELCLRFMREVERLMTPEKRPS

[3] = target: T3, Monoglyceride lipase (Mus musculus) (UniProt O35678); experiment: Inhibition of MAGL in mouse whole brain membranes at 10 uM incubated for 1 hr by TAMRA-FP probe based competitive activity-based protein profiling assay; type: cell membranes; conditions: Membrane; in short: as §1
T3 sequence (whole entry): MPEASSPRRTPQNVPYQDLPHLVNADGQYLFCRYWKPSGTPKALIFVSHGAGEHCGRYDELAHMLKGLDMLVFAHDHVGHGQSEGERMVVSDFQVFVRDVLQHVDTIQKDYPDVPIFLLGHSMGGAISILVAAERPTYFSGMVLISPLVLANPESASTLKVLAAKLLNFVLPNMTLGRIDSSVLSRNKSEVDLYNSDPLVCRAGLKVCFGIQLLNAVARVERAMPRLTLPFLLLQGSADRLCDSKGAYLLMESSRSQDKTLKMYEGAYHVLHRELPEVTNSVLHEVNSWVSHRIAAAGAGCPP

[4] = target: T4, Lysophosphatidylserine lipase ABHD12 (Homo sapiens) (UniProt Q8N2K0); experiment: Inhibition of human ABHD12 expressed in HEK293 cells assessed as remaining enzyme activity at 1 uM pre-incubated for 10 mins before 2-AG substrate addition by HPLC method; type: cell-based
T4 sequence (whole entry): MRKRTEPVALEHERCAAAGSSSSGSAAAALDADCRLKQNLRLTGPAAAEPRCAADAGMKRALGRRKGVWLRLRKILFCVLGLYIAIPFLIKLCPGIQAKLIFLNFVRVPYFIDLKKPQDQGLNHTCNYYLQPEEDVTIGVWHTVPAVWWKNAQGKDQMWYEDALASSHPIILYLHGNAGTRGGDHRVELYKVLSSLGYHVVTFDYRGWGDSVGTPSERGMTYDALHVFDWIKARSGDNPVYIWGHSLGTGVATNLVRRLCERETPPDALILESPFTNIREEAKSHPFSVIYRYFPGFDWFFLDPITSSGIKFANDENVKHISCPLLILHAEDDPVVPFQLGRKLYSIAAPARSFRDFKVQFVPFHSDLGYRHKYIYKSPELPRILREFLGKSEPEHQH

[5] = target: T5, Fatty-acid amide hydrolase 1 (Homo sapiens) (UniProt O00519); experiment: Inhibition of human FAAH expressed in COS7 cell membranes at 10 uM pre-incubated for 10 mins before [3H]-AEA substrate addition by liquid scintillation counting; conditions: COS-7
T5 sequence (whole entry): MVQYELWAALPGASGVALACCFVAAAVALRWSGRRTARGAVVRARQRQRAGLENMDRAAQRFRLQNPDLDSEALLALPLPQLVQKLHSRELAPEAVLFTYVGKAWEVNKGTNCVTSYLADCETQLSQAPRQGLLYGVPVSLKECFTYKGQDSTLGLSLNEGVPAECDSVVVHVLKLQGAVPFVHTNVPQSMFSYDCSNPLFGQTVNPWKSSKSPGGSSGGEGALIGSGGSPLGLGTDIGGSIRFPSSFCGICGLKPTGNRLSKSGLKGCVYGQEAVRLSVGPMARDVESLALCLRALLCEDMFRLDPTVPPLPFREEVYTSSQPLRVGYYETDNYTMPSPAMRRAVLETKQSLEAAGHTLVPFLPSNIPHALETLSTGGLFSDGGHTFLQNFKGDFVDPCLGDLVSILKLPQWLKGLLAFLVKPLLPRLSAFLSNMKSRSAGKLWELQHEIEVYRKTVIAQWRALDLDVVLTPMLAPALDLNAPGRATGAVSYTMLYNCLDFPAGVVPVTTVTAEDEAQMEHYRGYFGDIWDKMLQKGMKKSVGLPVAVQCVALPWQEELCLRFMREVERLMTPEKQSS

inhibition [1]	inhibition [2]	inhibition [3]	inhibition [4]	inhibition [5] [%]	Structure (SMILES)
Active	Active	Active	inactive	25	Nc1cccc(Cn2nc(Oc3ccccc3)oc2=O)c1
inactive	inactive	inactive	inactive	18	COc1nn(Cc2cccc(N)c2)c(=O)o1
